Measured values from ChEMBL document CHEMBL4706770, “SD-91 as A Potent and Selective STAT3 Degrader Capable of Achieving Complete and Long-Lasting Tumor Regression” (ACS Med Chem Lett, 2021).
pIC50: −log10 of the molar value. Active and inactive are the calls of the source. The rule behind the calls is not given here.

Experiments:
[1] = target: T1, Signal transducer and activator of transcription 6 (Homo sapiens) (UniProt P42226); assay: Induction of STAT6 degradation in human SUP-M2 cells at 0.25 to 100 uM incubated for 14 hrs by Western blot analysis; assay type: cell-based; details: SUPM2, dose 0.25-100 µM
T1 sequence (whole entry): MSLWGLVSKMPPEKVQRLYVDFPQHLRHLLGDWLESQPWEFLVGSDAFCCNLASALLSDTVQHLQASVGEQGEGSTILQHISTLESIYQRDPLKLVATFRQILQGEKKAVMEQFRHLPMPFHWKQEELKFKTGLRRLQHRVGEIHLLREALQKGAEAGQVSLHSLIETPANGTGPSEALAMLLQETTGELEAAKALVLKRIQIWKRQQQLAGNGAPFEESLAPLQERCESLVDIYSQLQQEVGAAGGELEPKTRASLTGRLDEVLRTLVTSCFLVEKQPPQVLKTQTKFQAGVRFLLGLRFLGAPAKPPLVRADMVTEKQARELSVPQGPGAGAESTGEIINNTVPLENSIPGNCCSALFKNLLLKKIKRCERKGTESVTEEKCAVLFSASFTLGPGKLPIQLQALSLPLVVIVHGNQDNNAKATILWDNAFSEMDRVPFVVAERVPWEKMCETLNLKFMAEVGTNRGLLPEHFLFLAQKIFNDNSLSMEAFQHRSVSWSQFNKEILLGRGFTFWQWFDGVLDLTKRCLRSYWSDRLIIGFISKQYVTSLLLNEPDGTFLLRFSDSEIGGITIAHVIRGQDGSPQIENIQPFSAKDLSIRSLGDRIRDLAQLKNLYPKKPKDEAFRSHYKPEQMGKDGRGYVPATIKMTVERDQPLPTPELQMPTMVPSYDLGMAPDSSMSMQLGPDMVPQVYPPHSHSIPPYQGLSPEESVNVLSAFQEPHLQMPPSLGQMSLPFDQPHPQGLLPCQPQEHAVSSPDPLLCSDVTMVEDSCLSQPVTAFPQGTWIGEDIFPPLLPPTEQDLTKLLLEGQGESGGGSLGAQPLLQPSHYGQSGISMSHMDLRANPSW

[2] = target: T2, Signal transducer and activator of transcription 3 (Homo sapiens, UniProt P40763); assay: Induction of STAT3 degradation in human SUP-M2 cells at 0.25 to 100 uM incubated for 14 hrs by Western blot analysis; assay type: cell-based; details: SUPM2, dose 0.25-100 µM
T2 sequence (P40763 whole entry): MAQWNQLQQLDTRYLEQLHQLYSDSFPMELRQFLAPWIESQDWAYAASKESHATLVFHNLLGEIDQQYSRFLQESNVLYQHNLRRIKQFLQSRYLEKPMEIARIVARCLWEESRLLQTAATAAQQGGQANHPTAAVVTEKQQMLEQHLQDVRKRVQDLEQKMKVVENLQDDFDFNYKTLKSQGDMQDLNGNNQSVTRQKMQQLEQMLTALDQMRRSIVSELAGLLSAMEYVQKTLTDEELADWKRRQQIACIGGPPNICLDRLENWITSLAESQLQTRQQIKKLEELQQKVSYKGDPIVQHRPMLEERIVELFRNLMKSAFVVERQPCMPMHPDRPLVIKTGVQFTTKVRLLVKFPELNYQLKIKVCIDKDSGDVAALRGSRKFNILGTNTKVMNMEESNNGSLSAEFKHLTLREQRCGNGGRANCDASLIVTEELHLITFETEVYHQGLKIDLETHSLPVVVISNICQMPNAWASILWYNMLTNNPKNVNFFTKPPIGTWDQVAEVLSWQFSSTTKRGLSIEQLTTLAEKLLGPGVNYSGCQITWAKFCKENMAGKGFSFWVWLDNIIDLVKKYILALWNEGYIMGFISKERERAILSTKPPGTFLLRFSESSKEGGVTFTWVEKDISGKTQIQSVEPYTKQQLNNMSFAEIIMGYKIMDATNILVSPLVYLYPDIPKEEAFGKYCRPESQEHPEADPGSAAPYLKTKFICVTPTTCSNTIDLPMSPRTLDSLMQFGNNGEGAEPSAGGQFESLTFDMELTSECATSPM

[3] = target: T3, Signal transducer and activator of transcription 5A (Homo sapiens) (UniProt P42229); assay: Induction of STAT5 degradation in human SUP-M2 cells at 0.25 to 100 uM incubated for 14 hrs by Western blot analysis; assay type: cell-based; details: SUPM2, dose 0.25-100 µM
T3 sequence (whole entry): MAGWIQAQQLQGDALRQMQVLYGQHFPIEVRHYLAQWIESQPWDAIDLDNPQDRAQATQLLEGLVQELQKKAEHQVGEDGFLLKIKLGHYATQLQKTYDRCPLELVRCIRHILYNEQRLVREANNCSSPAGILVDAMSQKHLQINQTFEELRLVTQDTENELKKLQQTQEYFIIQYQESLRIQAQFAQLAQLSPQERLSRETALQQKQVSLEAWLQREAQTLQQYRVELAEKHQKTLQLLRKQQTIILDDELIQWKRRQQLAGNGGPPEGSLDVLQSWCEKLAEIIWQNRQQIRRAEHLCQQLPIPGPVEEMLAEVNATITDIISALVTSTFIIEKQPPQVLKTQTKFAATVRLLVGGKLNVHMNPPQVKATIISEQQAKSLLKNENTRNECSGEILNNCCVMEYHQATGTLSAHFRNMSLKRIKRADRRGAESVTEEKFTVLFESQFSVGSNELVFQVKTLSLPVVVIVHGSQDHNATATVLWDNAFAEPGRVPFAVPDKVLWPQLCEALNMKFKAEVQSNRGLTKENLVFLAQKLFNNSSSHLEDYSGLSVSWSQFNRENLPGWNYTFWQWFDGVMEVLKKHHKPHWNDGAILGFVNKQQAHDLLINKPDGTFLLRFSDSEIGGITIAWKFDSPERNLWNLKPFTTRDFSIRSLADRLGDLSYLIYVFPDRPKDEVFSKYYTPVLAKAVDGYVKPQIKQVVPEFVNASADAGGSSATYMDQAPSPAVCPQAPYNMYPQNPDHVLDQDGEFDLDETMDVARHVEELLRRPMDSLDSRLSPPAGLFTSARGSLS

[4] = target: T2, Signal transducer and activator of transcription 3; assay: Induction of STAT3 degradation in human SU-DHL-1 cells at 0.25 to 100 uM incubated for 14 hrs by Western blot analysis; assay type: cell-based; details: dose 0.25-100 µM
[5] = Antiproliferative activity against human SUP-M2 cells assessed as cell growth inhibition incubated for 4 days by CellTiter-Glo asssay; assay type: functional, cell-based, SUPM2; details: SUP-M2, 96 h
In short: (§1)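 Growth inhibition tested in MOLM-16 acute leukemia and SU-DHL-1 and SUP-M2 lymphoma cell lines.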

[6] = Antiproliferative activity against human MOLM-16 cells assessed as cell growth inhibition incubated for 4 days by CellTiter-Glo asssay; assay type: functional, cell-based; details: MOLM16, 96 h; in short: as §1
[7] = target: Signal transducer and activator of transcription 2 (Homo sapiens, UniProt P52630); assay: Induction of STAT2 degradation in human SU-DHL-1 cells at 0.25 to 100 uM incubated for 14 hrs by Western blot analysis; assay type: cell-based; details: dose 0.25-100 µM
Signal transducer and activator of transcription 2, sequence (P52630 whole entry): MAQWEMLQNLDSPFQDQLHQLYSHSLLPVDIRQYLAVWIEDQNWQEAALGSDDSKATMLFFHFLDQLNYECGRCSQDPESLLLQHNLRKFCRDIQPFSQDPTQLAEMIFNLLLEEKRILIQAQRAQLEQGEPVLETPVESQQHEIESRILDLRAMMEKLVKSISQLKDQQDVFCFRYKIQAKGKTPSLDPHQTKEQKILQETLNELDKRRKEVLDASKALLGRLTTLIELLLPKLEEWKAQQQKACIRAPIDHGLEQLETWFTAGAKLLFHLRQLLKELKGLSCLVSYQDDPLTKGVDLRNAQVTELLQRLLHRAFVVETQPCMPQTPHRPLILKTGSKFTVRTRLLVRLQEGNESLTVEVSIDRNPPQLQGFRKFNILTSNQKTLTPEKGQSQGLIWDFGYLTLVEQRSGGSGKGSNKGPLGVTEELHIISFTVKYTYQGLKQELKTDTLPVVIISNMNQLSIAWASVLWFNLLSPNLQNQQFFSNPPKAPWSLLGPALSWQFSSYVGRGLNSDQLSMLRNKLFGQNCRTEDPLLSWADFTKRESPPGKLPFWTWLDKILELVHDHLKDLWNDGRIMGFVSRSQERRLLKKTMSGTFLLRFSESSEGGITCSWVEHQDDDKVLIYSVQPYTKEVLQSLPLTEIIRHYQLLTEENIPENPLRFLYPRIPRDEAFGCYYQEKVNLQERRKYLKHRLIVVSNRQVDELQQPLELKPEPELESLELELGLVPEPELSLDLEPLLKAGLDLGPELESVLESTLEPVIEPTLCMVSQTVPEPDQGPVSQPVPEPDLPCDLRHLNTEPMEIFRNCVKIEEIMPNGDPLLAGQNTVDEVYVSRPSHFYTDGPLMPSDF
In short: (§2)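 SU-DHL-1 or SUP-M2 cells treated over 25 nM to 100 μM. STAT family proteins assessed by Western blot.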

[8] = target: T4, Signal transducer and activator of transcription 1-alpha/beta (Homo sapiens) (UniProt P42224); assay: Induction of STAT1 degradation in human SUP-M2 cells at 0.25 to 100 uM incubated for 14 hrs by Western blot analysis; assay type: cell-based; details: SUPM2, dose 0.25-100 µM; in short: as §2
T4 sequence (whole entry): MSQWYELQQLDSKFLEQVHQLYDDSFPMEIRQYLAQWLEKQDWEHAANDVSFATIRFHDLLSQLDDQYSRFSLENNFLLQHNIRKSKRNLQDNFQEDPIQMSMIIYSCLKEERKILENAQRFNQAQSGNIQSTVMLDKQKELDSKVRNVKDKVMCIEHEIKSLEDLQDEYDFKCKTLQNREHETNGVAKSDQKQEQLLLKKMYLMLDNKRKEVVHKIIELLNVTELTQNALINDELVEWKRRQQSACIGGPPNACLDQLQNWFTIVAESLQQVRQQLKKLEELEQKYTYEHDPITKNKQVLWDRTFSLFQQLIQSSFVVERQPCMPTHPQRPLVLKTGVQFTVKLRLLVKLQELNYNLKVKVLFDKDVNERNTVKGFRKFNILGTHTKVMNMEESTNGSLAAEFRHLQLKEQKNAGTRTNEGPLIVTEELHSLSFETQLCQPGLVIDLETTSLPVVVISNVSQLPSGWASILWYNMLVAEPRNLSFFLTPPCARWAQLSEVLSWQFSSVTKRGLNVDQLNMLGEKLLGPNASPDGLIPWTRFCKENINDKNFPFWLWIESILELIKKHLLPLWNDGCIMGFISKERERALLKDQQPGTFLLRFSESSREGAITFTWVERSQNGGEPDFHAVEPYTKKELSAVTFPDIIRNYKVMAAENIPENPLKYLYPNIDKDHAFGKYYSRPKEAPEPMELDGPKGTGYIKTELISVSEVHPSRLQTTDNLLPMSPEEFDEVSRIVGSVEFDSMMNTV

SMILES	Activity [1]	Activity [2]	Activity [3]	Activity [4]	pIC50 [5]	pIC50 [6]	Activity [7]	Activity [8]
NC(=O)CC[C@H](NC(=O)[C@@H]1CC[C@@H]2CCN(C(=O)CCCCCC#Cc3cccc4c3CN(C3CCC(=O)NC3=O)C4=O)C[C@H](NC(=O)c3cc4cc(C(=O)P(=O)(O)O)ccc4[nH]3)C(=O)N21)C(=O)NC(c1ccccc1)c1ccccc1 (some centres not stated)	inactive	Active	inactive	Active	6.34	6.77	inactive	inactive
CC(=O)N1CC[C@H]2CC[C@@H](C(=O)N[C@@H](CCC(N)=O)C(=O)NC(c3ccccc3)c3ccccc3)N2C(=O)[C@@H](NC(=O)c2cc3cc(C(=O)P(=O)(O)O)ccc3[nH]2)C1	inactive	inactive	inactive	inactive	< 5.00	< 5.00	inactive	inactive
NC(=O)CC[C@H](NC(=O)[C@@H]1CC[C@@H]2CCN(C(=O)CCCCCC#Cc3cccc4c3CN(C3CCC(=O)NC3=O)C4=O)C[C@H](NC(=O)c3cc4cc(C(F)(F)P(=O)(O)O)ccc4[nH]3)C(=O)N21)C(=O)NC(c1ccccc1)c1ccccc1 (some centres not stated)	–	–	–	inactive	6.28	6.74	–	–
CC(=O)N1CC[C@H]2CC[C@@H](C(=O)N[C@@H](CCC(N)=O)C(=O)NC(c3ccccc3)c3ccccc3)N2C(=O)[C@@H](NC(=O)c2cc3cc(C(F)(F)P(=O)(O)O)ccc3[nH]2)C1	inactive	inactive	inactive	inactive	< 5.00	< 5.00	inactive	inactive
